Key:
[1] = target: Serine/threonine-protein kinase pim-1 (Homo sapiens) (UniProt P11309); experiment: Binding affinity to wild-type human partial length PIM1 (A15 to K313 residues) expressed in bacterial expression system assessed as residual binding level at 1 uM by Kinomescan method relative to control
[2] = test system: Tyrosine-protein kinase ABL1 (Homo sapiens), P00519 [T315I]; experiment: Binding affinity to human phosphorylated ABL1 T315I mutant (S229 to K512 residues) expressed in mammalian expression system assessed as residual binding level at 1 uM by Kinomescan method relative to control
Method in brief: (§1)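 Kinome-wide selectivity panel run by the KINOMEscan method, with the test compound at a single concentration of 1 μM. Wild-type and mutant kinases were profiled in the same screen.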

[3] = target: Phosphatidylinositol 5-phosphate 4-kinase type-2 beta (Homo sapiens) (UniProt P78356); experiment: Binding affinity to wild-type human full length PIP5K2B (M1 to T416 residues) expressed in bacterial expression system assessed as residual binding level at 1 uM by Kinomescan method relative to control
Method in brief: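 Single-point kinome-wide KINOMEscan binding panel, test compound at 1 μM, run by the provider's standard protocol.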

[4] = target: Interleukin-1 receptor-associated kinase 1 (Homo sapiens) (UniProt P51617); experiment: Binding affinity to wild-type human partial length IRAK1 (R194 to S712 residues) expressed in mammalian expression system assessed as residual binding level at 1 uM by Kinomescan method relative to control
[5] = Metabolic stability in dog liver microsomes assessed as parent compound remaining at 1 uM after 30 mins in presence of NADPH by LC/MS/MS analysis; format: ADME, Canis lupus familiaris, Microsome; conditions: read-out: Stability
Method in brief: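 Compound at 1 μM final with 0.5 mg/mL microsomal protein in 100 mM phosphate buffer pH 7.4 at 37 °C, started by adding an NADPH-regenerating system. Reactions were quenched with cold acetonitrile at 0 and 30 min and spun down. Supernatant was analysed by LC-MS/MS. The 0-min sample, quenched before NADPH addition, was set as 100%, and percent parent remaining came from peak areas.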

[6] = target: Tyrosine-protein kinase SYK (Homo sapiens) (UniProt P43405); experiment: Binding affinity to wild-type human partial length SYK (D354 to N635 residues) expressed in bacterial expression system assessed as residual binding level at 1 uM by Kinomescan method relative to control
[7] = target: Serine/threonine-protein kinase Nek10 (Homo sapiens) (UniProt Q6ZWH5); experiment: Binding affinity to wild-type human partial length NEK10 (L488 to R809 residues) expressed in mammalian expression system assessed as residual binding level at 1 uM by Kinomescan method relative to control
[8] = test system: Tyrosine-protein kinase ABL1 (Homo sapiens), P00519 [H396P]; experiment: Binding affinity to human phosphorylated ABL1 H396P mutant (S229 to K512 residues) expressed in mammalian expression system assessed as residual binding level at 1 uM by Kinomescan method relative to control; method in brief: as §1
[9] = Cmax in mouse at 2 mg/kg, iv; format: ADME, organism-based; design: dose 2 mg/kg, route intravenous; conditions: in vivo
[10] = target: Calcium/calmodulin-dependent protein kinase type II subunit gamma (Homo sapiens) (UniProt Q13555); experiment: Binding affinity to wild-type human partial length CAMK2G (R9 to A303 residues) expressed in bacterial expression system assessed as residual binding level at 1 uM by Kinomescan method relative to control
[11] = target: Dual specificity mitogen-activated protein kinase kinase 6 (Homo sapiens) (UniProt P52564); experiment: Binding affinity to wild-type human partial length MEK6 (K36 to D334 residues) expressed in bacterial expression system assessed as residual binding level at 1 uM by Kinomescan method relative to control
[12] = target: Protein-tyrosine kinase 6 (Homo sapiens) (UniProt Q13882); experiment: Binding affinity to wild-type human partial length BRK (L166 to T451 residues) expressed in bacterial expression system assessed as residual binding level at 1 uM by Kinomescan method relative to control
[13] = target: BMP-2-inducible protein kinase (Homo sapiens) (UniProt Q9NSY1); experiment: Binding affinity to wild-type human partial length BIKE (S34 to N329 residues) expressed in bacterial expression system assessed as residual binding level at 1 uM by Kinomescan method relative to control
[14] = target: Myosin light chain kinase 2, skeletal/cardiac muscle (Homo sapiens) (UniProt Q9H1R3); experiment: Binding affinity to wild-type human partial length MYLK2 (D258 to K570 residues) expressed in bacterial expression system assessed as residual binding level at 1 uM by Kinomescan method relative to control
[15] = target: Myosin-IIIb (Homo sapiens) (UniProt Q8WXR4); experiment: Binding affinity to wild-type human partial length MYO3B (M1 to D357 residues) expressed in bacterial expression system assessed as residual binding level at 1 uM by Kinomescan method relative to control
[16] = Drug uptake in mouse plasma at 2 mg/kg, iv after 2 hrs; format: ADME, organism-based
[17] = target: Mitogen-activated protein kinase kinase kinase 7 (Homo sapiens) (UniProt O43318); experiment: Binding affinity to wild-type human partial length TAK1 (M1 to Q303 residues) expressed in mammalian expression system assessed as residual binding level at 1 uM by Kinomescan method relative to control
[18] = target: Serine/threonine-protein kinase WNK2 (Homo sapiens) (UniProt Q9Y3S1); experiment: Binding affinity to wild-type human partial length WNK2 (V47 to D482 residues) expressed in mammalian expression system assessed as residual binding level at 1 uM by Kinomescan method relative to control
[19] = target: Casein kinase I isoform alpha-like (Homo sapiens) (UniProt Q8N752); experiment: Binding affinity to wild-type human full length CSNK1A1L (M1 to N337 residues) expressed in bacterial expression system assessed as residual binding level at 1 uM by Kinomescan method relative to control
[20] = target: Serine/threonine-protein kinase MARK1 (Homo sapiens) (UniProt Q9P0L2); experiment: Binding affinity to wild-type human partial length MARK1 (Q30 to T341 residues) expressed in bacterial expression system assessed as residual binding level at 1 uM by Kinomescan method relative to control
[21] = target: Serine/threonine-protein kinase PLK3 (Homo sapiens) (UniProt Q9H4B4); experiment: Binding affinity to wild-type human partial length PLK3 (A42 to L334 residues) expressed in mammalian expression system assessed as residual binding level at 1 uM by Kinomescan method relative to control
[22] = target: cGMP-dependent protein kinase 2 (Homo sapiens) (UniProt Q13237); experiment: Binding affinity to wild-type human partial length PRKG2 (S422 to F762 residues) expressed in mammalian expression system assessed as residual binding level at 1 uM by Kinomescan method relative to control
[23] = target: Casein kinase I isoform alpha (Homo sapiens) (UniProt P48729); experiment: Binding affinity to wild-type human partial length CSNK1A1 (M1 to L450 residues) expressed in mammalian expression system assessed as residual binding level at 1 uM by Kinomescan method relative to control
[24] = target: Ephrin type-A receptor 8 (Homo sapiens) (UniProt P29322); experiment: Binding affinity to wild-type human partial length EPHA8 (Q608 to C920 residues) expressed in bacterial expression system assessed as residual binding level at 1 uM by Kinomescan method relative to control

For `C=CC(=O)Nc1cc(Nc2ncc(Cl)c(Nc3ccccc3S(=O)(=O)C(C)C)n2)c(OC)cc1N(C)CCN(C)C`, the Activity [1] was 83%, the Activity [2] was 0.35% and the Activity [3] was 55%. The Activity [4] was 21%, the remaining at 0.5 h, 1 µM [5] was 17% and the Activity [6] was 42%. The Activity [7] was 28%, the Activity [8] was 5.5% and the Cmax [9] was 882 ng/mL. The Activity [10] was 26%, the Activity [11] was 66% and the Activity [12] was 0.4%. The Activity [13] was 92%, the Activity [14] was 77% and the Activity [15] was 1.8%. It also gave a concentration at 2 h [16] of 100 nM, an Activity [17] of 35% and an Activity [18] of 66%. For the same compound, the Activity [19] was 86%, the Activity [20] was 40% and the Activity [21] was 60%. It also gave an Activity [22] of 79%, an Activity [23] of 74% and an Activity [24] of 97%.

From ChEMBL document CHEMBL4382192, “Discovery of a potent dual ALK and EGFR T790M inhibitor” (Eur J Med Chem, 2017)
